Measurements as given in ChEMBL document CHEMBL1145996 (J Med Chem, 2003).
Activity calls are given as the source filed them. The calls are words filed in the database; no cut-off is given here.

Assays:
Assay type in all cases: functional, organism-based
Plasmodium falciparum [1] = test: In vitro antimalarial activity against chloroquine-resistant Plasmodium falciparum W2 Indochina
In short: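 Asynchronous P. falciparum cultures (2% hematocrit, 2% parasitemia) given compound dilutions in DMSO or RPMI-1640, incubated 48 h at 37°C under 90% N2/5% CO2/5% O2 in humidified chamber. Growth read as parasite lactate dehydrogenase activity with Malstat reagent. At least six concentrations, each in duplicate; medium and RBC controls on each plate.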

Plasmodium falciparum [2] = test: In vitro antimalarial activity against chloroquine-sensitive Plasmodium falciparum D6 Sierra Leone
Leishmania donovani [3] = test: Antileishmanial activity of compound against leishmania donovani was determined in luciferase assay; Not active
Leishmania donovani [4] = test: Antileishmanial activity of compound against leishmania donovani was determined in luciferase assay
In short: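 Transgenic Leishmania donovani promastigotes expressing firefly luciferase, 2×10^6 cell/mL, exposed to compound dilutions in 96-well plates at 26°C for 72 h; growth read by luciferase luminescence (Steady Glo). At least six concentrations, each in duplicate; mean values used for growth inhibition curves and IC50. Pentamidine and amphotericin B as standards.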

`OC(c1cc(C(F)(F)F)nc2c(C(F)(F)F)cccc12)C1CCCCN1` (centres undefined) [MEFLOQUINE] gave an IC50 (Plasmodium falciparum [1]) of 195 nM and an IC50 (Plasmodium falciparum [2]) of 170 nM.
In the case of `C[C@@H]1CC[C@H]2[C@H](CCCc3cc(C(F)(F)F)cc(C(F)(F)F)c3)C(=O)O[C@@H]3O[C@@]4(C)CC[C@@H]1[C@]32OO4`, the IC50 (Plasmodium falciparum [1]) is reported as 8.2 nM, the NA (Leishmania donovani [3]) is reported as “inactive” and the IC50 (Plasmodium falciparum [2]) is reported as 12.6 nM.
In the case of `C[C@@H]1CC[C@H]2[C@H](CCCc3ccccc3)C(=O)O[C@@H]3O[C@@]4(C)CCC1[C@]32OO4` (some centres undefined), the IC50 (Plasmodium falciparum [1]) is reported as 3.4 nM, the IC50 (Leishmania donovani [4]) is reported as 45300 nM and the IC50 (Plasmodium falciparum [2]) is reported as 10.4 nM.
`C[C@@H]1CC[C@H]2[C@@H](CCCc3cc(C(F)(F)F)cc(C(F)(F)F)c3)C(=O)O[C@@H]3O[C@@]4(C)CC[C@@H]1[C@]32O4` was tested, and the NA (Leishmania donovani [3]) was “inactive”.
For `C[C@@H]1CC[C@H]2[C@@H](CCCc3ccc(S(C)(=O)=O)cc3)C(=O)O[C@@H]3O[C@@]4(C)CC[C@@H]1[C@]32O4`, the NA (Leishmania donovani [3]) was “inactive”.
`C[C@@H]1CC[C@H]2[C@@H](CCCc3ccccc3)C(=O)O[C@@H]3O[C@@]4(C)CCC1[C@]32OO4` (some centres undefined) gave an IC50 (Plasmodium falciparum [1]) of 1.3 nM, an IC50 (Leishmania donovani [4]) of 11600 nM and an IC50 (Plasmodium falciparum [2]) of 4.7 nM.
With `CC1(C)OO[C@]23CCCC[C@H]2[C@@H](CC(=O)O)C(=O)O[C@@H]3O1` the NA (Leishmania donovani [3]) was “inactive”.
`C[C@@H]1CC[C@H]2[C@@H](CCCc3ccc(C(F)(F)F)cc3)CO[C@@H]3O[C@@]4(C)CC[C@@H]1[C@]32O4` was tested, and the NA (Leishmania donovani [3]) was “inactive”.
Molecule `C[C@@H]1CC[C@H]2[C@@H](CCCc3ccc(N(C)C)cc3)CO[C@@H]3O[C@@]4(C)CC[C@@H]1[C@]32OO4` has an IC50 (Plasmodium falciparum [1]) of 14.3 nM, an IC50 (Leishmania donovani [4]) of 36000 nM and an IC50 (Plasmodium falciparum [2]) of 16.5 nM.
With `C[C@@H]1CC[C@H]2[C@@H](CCCc3cc(C(F)(F)F)cc(C(F)(F)F)c3)C(O)O[C@@H]3O[C@@]4(C)CC[C@@H]1[C@]32OO4` (some centres undefined) the NA (Leishmania donovani [3]) was “inactive”.
Molecule `C[C@@H]1CC[C@H]2[C@@H](CCCc3cc(C(F)(F)F)cc(C(F)(F)F)c3)C(=O)O[C@@H]3O[C@@]4(C)CC[C@@H]1[C@]32OO4` has an IC50 (Plasmodium falciparum [1]) of 16 nM, an IC50 (Leishmania donovani [4]) of 14400 nM and an IC50 (Plasmodium falciparum [2]) of 18.8 nM.
`C[C@@H]1CC[C@H]2[C@@H](C)C(=O)O[C@@H]3OC(C)(C)OO[C@@]32C1` was tested, and the NA (Leishmania donovani [3]) was “inactive”.
`C[C@@H]1CC[C@H]2[C@@H](CCCc3ccc(S(C)(=O)=O)cc3)C(=O)O[C@@H]3O[C@@]4(C)CCC1[C@]32OO4` (some centres undefined) was tested, and the IC50 (Plasmodium falciparum [1]) was 20 nM, the IC50 (Leishmania donovani [4]) was 53800 nM and the IC50 (Plasmodium falciparum [2]) was 30.1 nM.
`C[C@@H]1CC[C@H]2[C@@H](CCCc3ccc(O)cc3)C(=O)O[C@@H]3O[C@@]4(C)CC[C@@H]1[C@]32OO4` was tested, and the IC50 (Plasmodium falciparum [1]) was 4.7 nM, the IC50 (Leishmania donovani [4]) was 44700 nM and the IC50 (Plasmodium falciparum [2]) was 7.9 nM.
`C[C@@H]1CC[C@H]2[C@@H](C)C(=O)O[C@@H]3O[C@@]4(C)CC[C@@H]1[C@]32O4` was tested, and the NA (Leishmania donovani [3]) was “inactive”.
With `CSc1ccc(CCC[C@H]2C(=O)O[C@@H]3O[C@@]4(C)CCC5[C@H](C)CC[C@@H]2[C@]53OO4)cc1` (some centres undefined) the IC50 (Plasmodium falciparum [1]) was 50.8 nM, the IC50 (Leishmania donovani [4]) was 1400 nM and the IC50 (Plasmodium falciparum [2]) was 43.9 nM.
With `C[C@@H]1CC[C@H]2[C@@H](CCCc3ccc(N(C)C)cc3)C(=O)O[C@@H]3O[C@@]4(C)CCC1[C@]32OO4` (some centres undefined) the IC50 (Plasmodium falciparum [1]) was 11.3 nM, the IC50 (Leishmania donovani [4]) was 1900 nM and the IC50 (Plasmodium falciparum [2]) was 27.8 nM.
For `C[C@@H]1CC[C@H]2[C@@H](CCC#N)C(=O)O[C@@H]3O[C@@]4(C)CCC1[C@]32OO4` (some centres undefined), the IC50 (Plasmodium falciparum [1]) was 14.9 nM, the IC50 (Leishmania donovani [4]) was 38900 nM and the IC50 (Plasmodium falciparum [2]) was 14.9 nM.
`C[C@@H]1CC[C@H]2CC(=O)O[C@@H]3O[C@@]4(CCCc5ccc(Cl)cc5)CCC1[C@@]23OO4` (some centres undefined) was tested, and the IC50 (Leishmania donovani [4]) was 11100 nM.
`C[C@@H]1CC[C@H]2[C@@H](CCCc3ccc(Cl)c(Cl)c3)CO[C@@H]3O[C@@]4(C)CC[C@@H]1[C@]32OO4` showed an IC50 (Leishmania donovani [4]) of 2300 nM.
With `C[C@@H]1CC[C@H]2CC(=O)N(CC(=O)OC(C)(C)C)[C@@H]3O[C@@]4(C)CC[C@@H]1[C@@]23OO4` the IC50 (Leishmania donovani [4]) was 27500 nM.
Work on `C[C@@H]1CC[C@H]2[C@@H](CCCc3ccc(C(F)(F)F)cc3)CO[C@@H]3O[C@@]4(C)CC[C@@H]1[C@]32OO4` yielded an IC50 (Leishmania donovani [4]) of 1800 nM.
`C[C@@H]1CC[C@H]2C(C)(C)C(=O)O[C@@H]3O[C@@]4(C)CCC1[C@]32OO4` (some centres undefined) gave an IC50 (Leishmania donovani [4]) of 101000 nM.
`C[C@@H]1CC[C@H]2[C@@H](CCCc3cccc(Cl)c3)CO[C@@H]3O[C@@]4(C)CC[C@@H]1[C@]32O4` was tested, and the NA (Leishmania donovani [3]) was “inactive”.
With `CCC[C@@]12CCC3[C@H](C)CC[C@H]4CC(=O)O[C@H](O1)[C@@]34OO2` (some centres undefined) the IC50 (Leishmania donovani [4]) was 40500 nM.
With `C[C@H]1[C@@H](O)O[C@@H]2O[C@@]3(C)CC[C@H]4[C@H](C)CC[C@@H]1[C@@]24OO3` [ARTENIMOL] the IC50 (Leishmania donovani [4]) was 70300 nM.
`C[C@@H]1CC[C@H]2[C@@H](C)C(=O)O[C@@H]3O[C@@]4(C)CC[C@@H]1[C@]32OO4` [ARTEMISININ] was tested, and the IC50 (Leishmania donovani [4]) was 124000 nM.
Work on `C[C@@H]1CC[C@H]2[C@@H](CCCc3cc(C(F)(F)F)cc(C(F)(F)F)c3)CO[C@@H]3O[C@@]4(C)CC[C@@H]1[C@]32OO4` yielded an IC50 (Leishmania donovani [4]) of 300 nM.
